For data set [1], the target named is T1, Cytochrome P450 3A4 (Homo sapiens, UniProt P08684). The data set is described as follows: Drug metabolism assessed as human recombinant CYP3A4-mediated formation of 4-(1,1,1,3,3,3-hexafluoro-2-hydroxypropan-2-yl)-N-(6-(2-hydroxyethoxy)-5-(2-methoxyphenoxy)-2,2'-bipyrimidin-4-yl)benzenesulfonamide at 5 uM in presence of NADPH after 30 mins by LC-MS/MS analysis. It counts as ADME. To be noted: recombinant enzyme, 0.5 h. The method in brief: (§1)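 Substrate at 5 μM final in 100 mM potassium phosphate, pH 7.4, incubated with human liver microsomes or baculovirus-expressed recombinant CYP3A4, 2D6 or 2C9. Reaction started with 1 mM NADPH and run 0, 15 and 30 min at 37 °C. Stopped with ice-cold acetonitrile containing labetalol internal standard, then centrifuged. Supernatant analysed by LC-MS/MS on a C18 column at 40 °C. Blank was enzyme without substrate.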
T1 sequence (P08684 whole entry): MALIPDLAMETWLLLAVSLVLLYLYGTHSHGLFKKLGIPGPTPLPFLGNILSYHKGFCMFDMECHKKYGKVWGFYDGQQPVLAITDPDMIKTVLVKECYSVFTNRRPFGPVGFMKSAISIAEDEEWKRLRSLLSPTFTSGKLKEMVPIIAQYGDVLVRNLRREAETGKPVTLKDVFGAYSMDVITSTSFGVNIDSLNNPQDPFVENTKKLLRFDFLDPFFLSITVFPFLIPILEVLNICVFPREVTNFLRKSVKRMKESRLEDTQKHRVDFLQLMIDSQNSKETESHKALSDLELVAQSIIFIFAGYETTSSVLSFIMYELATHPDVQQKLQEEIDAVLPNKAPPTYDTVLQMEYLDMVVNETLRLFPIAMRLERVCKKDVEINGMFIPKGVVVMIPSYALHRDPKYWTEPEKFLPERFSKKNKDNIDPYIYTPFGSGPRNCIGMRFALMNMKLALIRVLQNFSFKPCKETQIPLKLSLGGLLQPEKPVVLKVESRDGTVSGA

In another data set the target is Cytochrome P450 2C9 (Homo sapiens, UniProt P11712). Kind of data set: Drug metabolism assessed as human recombinant CYP2C9-mediated metabolite formation by measuring parent compound remaining at 5 uM in presence of NADPH after 30 mins by LC-MS/MS analysis. It counts as ADME. To be noted: recombinant enzyme, 0.5 h. The method in brief:
as §1

The target in data set [2] is T1, Cytochrome P450 3A4. The data set is described as follows: Drug metabolism assessed as human recombinant CYP3A4-mediated formation of 4-(1,1,1,3,3,3-hexafluoro-2-methoxypropan-2-yl)-N-(6-(2-hydroxyethoxy)-5-(2-hydroxyphenoxy)-2,2'-bipyrimidin-4-yl)benzenesulfonamide at 5 uM in presence of NADPH after 30 mins by LC-MS/MS analysis. The class given is ADME. To be noted: recombinant enzyme, 0.5 h. The method in brief:
as §1

Data set [3] in a line: Drug metabolism in human liver microsomes assessed as formation of 4-(1,1,1,3,3,3-hexafluoro-2-methoxypropan-2-yl)-N-(6-(2-hydroxyethoxy)-5-(2-hydroxyphenoxy)-2,2'-bipyrimidin-4-yl)benzenesulfonamide at 5 uM in presence of NADPH after 30 mins by LC-MS/MS analysis. The class given is ADME. To be noted: 0.5 h. The method in brief: as §1
In general terms: Liver microsomes are a subcellular fraction often used to study metabolism.

In data set [4] the target is T2, Endothelin-1 receptor (Homo sapiens) (UniProt P25101).
T2 sequence (whole entry): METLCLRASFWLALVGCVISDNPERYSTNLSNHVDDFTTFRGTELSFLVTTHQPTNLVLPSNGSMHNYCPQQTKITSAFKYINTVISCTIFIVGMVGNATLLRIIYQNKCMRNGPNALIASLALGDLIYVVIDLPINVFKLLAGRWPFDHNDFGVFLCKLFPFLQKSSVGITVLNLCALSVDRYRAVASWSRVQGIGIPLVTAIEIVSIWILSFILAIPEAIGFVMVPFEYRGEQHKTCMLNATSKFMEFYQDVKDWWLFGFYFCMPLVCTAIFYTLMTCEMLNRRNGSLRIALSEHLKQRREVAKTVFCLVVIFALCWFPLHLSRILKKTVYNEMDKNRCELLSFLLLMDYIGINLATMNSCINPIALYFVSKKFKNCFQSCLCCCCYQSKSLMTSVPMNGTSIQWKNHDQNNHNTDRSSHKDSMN
The data set is described as follows: Agonist activity at ETA receptor in human SKNMC cells assessed as induction of Ca2+ mobilization at 10 nM by fluorimetric method relative to control. The class given is functional, cell-based. To be noted: SK-N-MC. The method in brief:
(§2)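 ETA functional assay run by Cerep in human neuroblastoma SK-N-MC cells at 22 °C with fluorimetric read-out. Test solutions were 1, 10, 100 and 1000 nM. Agonist response is given as % of the control response to 100 nM endothelin-1. For antagonist mode, inhibition is given as % of the control endothelin-1 agonist response, with BQ-123 as reference antagonist.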
(A change in cytosolic calcium serves as a functional read-out for many receptors and channels.)

Data set [5] has as its target T2, Endothelin-1 receptor (Homo sapiens). The data set is described as follows: Antagonist activity at ETA receptor in human SKNMC cells assessed as inhibition of endothelin-1-mediated Ca2+ mobilization at 100 nM by fluorimetric method relative to control. The class given is functional, cell-based. To be noted: SK-N-MC. An outline of the steps:
as §2

Data set [6] in a line: Drug metabolism in human liver microsomes assessed as formation of 4-(1,1,1,3,3,3-hexafluoro-2-hydroxypropan-2-yl)-N-(6-(2-hydroxyethoxy)-5-(2-methoxyphenoxy)-2,2'-bipyrimidin-4-yl)benzenesulfonamide at 5 uM in presence of NADPH after 30 mins by LC-MS/MS analysis. It counts as ADME. To be noted: 0.5 h. An outline of the steps: as §1
A short description of data set [7]: Drug metabolism in human liver microsomes assessed as formation of OH-substituted O-demethyl-4-(1,1,1,2,3,3,3-Heptafluoropropan-2-yl)-N-(6-(2-hydroxyethoxy)-5-(2-methoxyphenoxy)-2,2'-bipyrimidin-4-yl)benzenesulfonamide at 5 uM in presence of NADPH after 30 mins by LC-MS/MS analysis. It counts as ADME. To be noted: 0.5 h. An outline of the steps:
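Pooled human liver microsomes in 100 mM potassium phosphate, pH 7.4, with test compound at 5 μM final. Reaction started with 1 mM NADPH (final) and run at 37 °C in a shaking water bath for 0, 15 and 30 min. Stopped with an equal volume of ice-cold acetonitrile containing 0.6 μM labetalol as internal standard. Protein was spun out and the supernatant analysed by LC-MS/MS. Blank had no compound.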

The target of data set [8] is T1, Cytochrome P450 3A4. The data set is described as follows: Drug metabolism assessed as human recombinant CYP3A4-mediated formation of OH-substituted O-demethyl-4-(1,1,1,2,3,3,3-Heptafluoropropan-2-yl)-N-(6-(2-hydroxyethoxy)-5-(2-methoxyphenoxy)-2,2'-bipyrimidin-4-yl)benzenesulfonamide at 5 uM in presence of NADPH after 30 mins by LC-MS/MS analysis. To be noted: recombinant enzyme, 0.5 h. It counts as ADME. The method in brief: as §1

For data set [9], the target named is T1, Cytochrome P450 3A4. The data set is described as follows: Drug metabolism assessed as human recombinant CYP3A4-mediated formation of N-(6-(2-hydroxyethoxy)-5-(2-hydroxyphenoxy)-2,2'-bipyrimidin-4-yl)-4-(perfluoropropan-2-yl)benzenesulfonamide at 5 uM in presence of NADPH after 30 mins by LC-MS/MS analysis. It counts as ADME. As to conditions: recombinant enzyme, 0.5 h. An outline of the steps: as §1

Data set [10] is described as follows: Drug metabolism in human liver microsomes assessed as formation of N-(6-(2-hydroxyethoxy)-5-(2-hydroxyphenoxy)-2,2'-bipyrimidin-4-yl)-4-(perfluoropropan-2-yl)benzenesulfonamide at 5 uM in presence of NADPH after 30 mins by LC-MS/MS analysis. As to conditions: 0.5 h. The class given is ADME. An outline of the steps: as §1

Sequence of Cytochrome P450 2C9 (P11712 whole entry): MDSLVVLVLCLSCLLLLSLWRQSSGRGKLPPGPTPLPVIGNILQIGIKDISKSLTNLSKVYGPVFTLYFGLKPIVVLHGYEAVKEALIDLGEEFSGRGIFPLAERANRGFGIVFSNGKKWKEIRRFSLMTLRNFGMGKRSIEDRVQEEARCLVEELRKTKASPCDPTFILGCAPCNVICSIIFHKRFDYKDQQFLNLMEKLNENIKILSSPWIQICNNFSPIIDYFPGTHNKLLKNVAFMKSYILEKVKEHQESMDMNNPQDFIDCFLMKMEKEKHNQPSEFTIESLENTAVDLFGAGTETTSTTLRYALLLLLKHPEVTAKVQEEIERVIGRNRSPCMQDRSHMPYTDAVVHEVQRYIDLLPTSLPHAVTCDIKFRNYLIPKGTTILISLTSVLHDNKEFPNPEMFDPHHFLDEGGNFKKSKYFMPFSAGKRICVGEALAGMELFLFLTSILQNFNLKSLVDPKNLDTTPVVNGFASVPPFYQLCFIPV

The term inhibition denotes the percentage by which the read-out fell short of the control. For `COc1ccccc1Oc1c(NS(=O)(=O)c2ccc(C(OC)(C(F)(F)F)C(F)(F)F)cc2)nc(-c2ncccn2)nc1OCCO`, the Drug metabolism entry (on Cytochrome P450 3A4 [1]; at Cytochrome P450 3A4 [2]; in data set [3]; in data set [6]) was “Metabolite_Detected” in each case. In addition, the Stability at Cytochrome P450 2C9 was determined as 100%. The Activity in data set [4] came out at 0%. In addition, the inhibition in data set [5] came to 26%.
Consider `COc1ccccc1Oc1c(NS(=O)(=O)c2ccc(C(F)(C(F)(F)F)C(F)(F)F)cc2)nc(-c2ncccn2)nc1OCCO`, for which, at Cytochrome P450 2C9, the Stability turned out to be 100%. The Drug metabolism result (in [7]; on Cytochrome P450 3A4 [8]; at Cytochrome P450 3A4 [9]; in data set [10]) was “Metabolite_Detected” throughout. In data set [4], the Activity is -1%. Besides, the inhibition in data set [5] turned out to be 55%.

Values taken from ChEMBL document CHEMBL3861962 (Eur J Med Chem, 2016).
